ERp5 block – inhibitors of human ERp5 | 350,000 compounds, 0.05% hits | Q15084 | ERp5 insulin aggregation, absorbance 650 nm, 90 min | inhibition, % at 9.99 µM;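 active means mean replicate inhibition above about 25%, with every replicate also reaching it, limit read from the data, passing the limit was not always enough; inconclusive means only one of those two criteria met; inactive means neither criterion met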
Target sequence (Q15084 whole entry, looked up): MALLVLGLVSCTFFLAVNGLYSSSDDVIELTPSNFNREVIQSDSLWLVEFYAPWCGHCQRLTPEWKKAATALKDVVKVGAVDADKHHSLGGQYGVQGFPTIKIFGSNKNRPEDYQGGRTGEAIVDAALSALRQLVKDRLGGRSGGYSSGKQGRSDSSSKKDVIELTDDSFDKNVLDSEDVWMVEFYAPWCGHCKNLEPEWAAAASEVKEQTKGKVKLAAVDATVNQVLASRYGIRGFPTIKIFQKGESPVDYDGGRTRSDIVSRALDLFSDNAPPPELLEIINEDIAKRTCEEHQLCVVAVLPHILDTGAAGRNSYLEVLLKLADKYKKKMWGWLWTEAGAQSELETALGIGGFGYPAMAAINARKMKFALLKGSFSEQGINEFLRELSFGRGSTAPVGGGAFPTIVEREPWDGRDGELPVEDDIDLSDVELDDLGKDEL
PvdQ acylase – P. aeruginosa PvdQ acylase inhibition; 340,000 compounds, 0.063% hits; inhibition, % at 10 µM; purified PvdQ acylase, fluorescence plate reader; in the data active means inhibition above about 30%, passing the limit was not always enough; inconclusive means no clear call, values can overlap the other calls;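 further: 0% = vehicle neutral wells and 100% = reference inhibitor wells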
PDI turbidity – blocks human protein disulfide isomerase activity; inhibition, % at 10 µM; P07237; PDI insulin aggregation turbidity, A650, 90 min; 350,000 compounds, 0.052% hits;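 active means mean inhibition across replicates of 30% or more, whatever share of single replicates reach that level; inconclusive means mean inhibition below 30% while every single replicate reaches 30%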
Ecoli rRNA inh – inhibits bacterial ribosomal RNA function over humanized ribosomes. E. coli WT GFP vs humanized-ribosome RFP mutants, fluorescence, 24 h; stronger effect = lower value; DMSO median 0, no signal -100. GFP signal change (wild-type ribosome), % (test concentration not listed). 350,000 compounds, 1.6% hits;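 active means significant combined selectivity score with lowered wild-type GFP, culture density cut under 30%, mutant RFP and density less affected; inactive means any of these conditions unmet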
FN deposit inh – fibronectin deposition inhibition. AH1F fibroblasts, Alexa488-fibronectin deposition fluorescence, overnight. inhibition, % at 12.6 µM. 350,000 compounds, 0.086% hits. AID 743247;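 active means mean inhibition across replicates of 30% or more, regardless of how many single replicates reach that level; inconclusive means mean under 30% yet at least half of replicates reach 30%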;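 further: positive control wells lacked labelled fibronectin entirely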
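material = AH1F fibroblast monolayer depositing Alexa488-labelled fibronectin into matrix | amount = 10000 AH1F cells/well | buffer or medium = DMEM plus 2% serum, read in PBS | incubation = 1 h cell adhesion before compound, then overnight fibronectin incubation | detection = fluorescence at 485 nm excitation, 525 nm emission | evaluation = percent inhibition as loss of matrix-bound fibronectin fluorescence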
Env fusion inh – blocks HIV Env-driven cell-cell fusion. HeLa-JRFL Env/CEM21 cell fusion, luciferase. inhibition, % at 12.3 µM. 360,000 compounds, 1.1% hits;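 active means mean replicate inhibition score of at least 50 and every replicate individually at or above 50; inconclusive means only one of the two criteria met; inactive means mean below 50 and not all replicates reaching 50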;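 further: 0% = plate neutral controls and 100% = maraviroc near 300 nM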
Numbers without * were called inactive; u = inconclusive; x = no result given; [ ] = dose if it differs, or a comment. Only some compounds are listed: those with a hit (about 2.2% of all), similar ones and a draw of the others.

SMILES	ERp5 block	PvdQ acylase	PDI turbidity	Ecoli rRNA inh	FN deposit inh	Env fusion inh
CN(C)CCCN(C(=O)c1cc2cc([N+](=O)[O-])ccc2s1)c1nc2cc3c(cc2s1)OCCO3	-1	7	-5	0	8	87*
Cc1cc(C)nc(SCCC(=O)Nc2cccc3ccccc23)n1	x	8	9	x	x	x
O=C(NC(=S)NCCc1ccccc1)c1ccccc1F	2	-5	2	-31*	-28	-14
O=[N+]([O-])c1ccc(N2CCCCC2)cc1	-1	48*	0	x	-20	-7
COc1ccc(NC(=O)Nc2ccc3c(c2)C(=O)N([C@H](C)CO)C[C@H](C)[C@H](CN(C)C(=O)Nc2cccc4ccccc24)O3)cc1	1	x	x	-5	-7	16[16.7 µM]
COc1cc(/C=C/C(=O)OCC(=O)N2CCCc3ccccc32)ccc1OCC#N	-6	5	-3	-24*	-4	-2
CC1=CC2=NC(=O)/C(=C/c3cccn3Cc3ccccc3)C(=N)N2O1	1	-6	4	-35*	-6	19
C[C@H]1CN([C@@H](C)CO)C(=O)Cc2cc(NC(=O)Nc3ccccc3)ccc2O[C@@H]1CN(C)S(=O)(=O)c1ccccc1	1	x	x	-1	x	-2[16.7 µM]
NCC[C@@H]1CC[C@@H](NS(=O)(=O)Cc2ccccc2)[C@H](CO)O1	0	x	x	1	-8	-3[16.7 µM]
COc1ccc(S(=O)(=O)N(C)C[C@@H]2Oc3ccc(NS(=O)(=O)c4c(C)noc4C)cc3C(=O)N([C@@H](C)CO)C[C@@H]2C)cc1	0	x	x	-3	-1	4[16.7 µM]
COc1ccc2c3c(n(C)c2c1)[C@H](CO)N(C(=O)C1CC1)CC31CCN(Cc2cccc(F)c2)CC1	1	x	x	-2	9	x
COc1cc2[nH]c(=S)nc(NCc3ccccc3)c2cc1OC	2	-4	4	-16*	11	9
O=C(NC[C@@H]1CC[C@@H]2[C@@H](CN2C(=O)NC2CCCC2)O1)c1ccc2c(c1)OCO2	3	x	x	x	x	x
COc1ccc2c3c([nH]c2c1)[C@H](CO)N(CC1CC1)CC31CCN(Cc2ccccc2F)CC1	x	x	x	-4	x	x
C[C@H](CO)N1C[C@H](C)[C@@H](CN(C)C(=O)[C@H](C)c2ccccc2)OCc2ccccc2-c2c(n(C)c3ccccc23)C1=O	5	x	x	1	-1	x
Fc1cc(F)c(C2SCCN2C(=S)Nc2cccc(C(F)(F)F)c2)c(F)c1 (stereo unspecified)	5	-14	-1	-50	-4	32
CCNC(=O)[C@H]1[C@H](CO)[C@H]2Cn3c(ccc(C4=CCCC4)c3=O)[C@@H]1N2C(=O)CC	0	x	x	2	x	x
CC(C)(C)n1nnnc1C(c1cccnc1)N(Cc1ccccc1)Cc1cccs1 (stereo unspecified)	x	-7	7	x	-3	57*
N=c1c2c3c(sc2ncn1Nc1ccccc1)CCC3	3	x	4	-17*	-5	11
Cc1c(O)ccc2c(CC(=O)N[C@@H](Cc3c[nH]c4ccccc34)C(=O)O)cc(=O)oc12	1	-4	60*	7	19	0
C(=N\Nc1nc2ccccc2[nH]1)/c1cccc2cccnc12	0	9	7	-53*	6	-140
O=C(NC1CCCCCCC1)c1cccc(Cl)c1	2	74*	3	-5	3	-9
Cc1cccc(NS(=O)(=O)c2cccc3nsnc23)c1	x	-5	-5	x	x	x
COc1ccc(-c2coc3c(C)c4oc(=O)c(CCC(=O)O)c(C)c4cc23)cc1	x	-2	52*	x	x	x
O=C(C1CCCC1)N1CC(=O)N2[C@@H](CO)[C@H](c3ccc(-c4ccccc4F)cc3)[C@@H]2C1	-7	x	x	1	11	x
SMILES	ERp5 block	PvdQ acylase	PDI turbidity	Ecoli rRNA inh	FN deposit inh	Env fusion inh
CO[C@H](CN(C)S(=O)(=O)c1ccc(Cl)cc1)[C@@H](C)CN([C@@H](C)CO)S(=O)(=O)c1cccc(Cl)c1	-1	x	x	2	4	77*[16.7 µM]
CCOc1ccc(S(=O)(=O)Nc2ccc(S(=O)(=O)N3CCCC3)cc2)cc1	6	-14	-3	-27*	x	x
COc1cccc(NC(=O)N2CCN(c3nc(-c4cccc(OC)c4)cs3)CC2)c1	-2	-17	4	-30*	5	18
CCOc1ccc(CCNC(=O)CCc2nc3ccccc3[nH]2)cc1OCC	-4	-3	5	-20*	-1	-18
CC1CCN(S(=O)(=O)c2ccc(NC(=O)Cc3ccc(S(=O)(=O)N4CCOCC4)s3)cc2)CC1	2	3	-10	8	-9	61*
COc1ccccc1C(c1c(N)n(C)c(=O)n(C)c1=O)C(C)[N+](=O)[O-] (stereo unspecified)	-2	x	-2	13	3	3
CC(/C=N/NC(=O)c1cc(-c2cccn2C)n[nH]1)=C\c1ccccc1	-2	7	-3	-40*	3	-16
CCCCOc1ccc(C(=O)Nc2ccc(S(=O)(=O)Nc3onc(C)c3C)cc2)cc1	3	-21	-8	-24*	5	x
Cc1noc(C)c1NC(=O)Nc1cccc2c1O[C@H](CN(C)S(=O)(=O)c1ccc(Cl)cc1)[C@@H](C)CN([C@H](C)CO)C2=O	26*	x	x	4	x	0[16.7 µM]
COc1cccc(/C=N/Nc2snc(SC)c2C#N)c1	x	10	-6	x	x	x
COc1ccc(/C=C2\CCC(C3CCCC3)C2=O)cc1Cn1cccn1 (stereo unspecified)	3	14	-8	-1	0	17
Cc1cccc(N2CCN(C(=O)CNC(=O)c3ccccc3)CC2)c1C	-10	-9	-14	-8	0	31
COc1cc(/C=C(\C#N)C(N)=O)ccc1OS(=O)(=O)c1ccc(C)cc1	-8	-3	-6	-24*	7	x
Cc1ccc(CC2C(=O)N(c3ccccc3)C(=O)C2C)cc1 (stereo unspecified)	-1	-9	-1	-4	-3	3
Cc1ccccc1S(=O)(=O)N1CC[C@H]2[C@H](CO)Nc3ccc(-c4ccccc4F)cc3[C@H]21	1	x	x	-5	10	x
Cc1noc(C)c1NC(=O)N(C)C[C@@H]1Oc2c(NS(=O)(=O)c3ccc(Cl)cc3)cccc2C(=O)N([C@@H](C)CO)C[C@H]1C	13	x	x	5	-1	12[16.7 µM]
CSc1nsc(N/N=C/c2ccccc2)c1C#N	-5	8	-4	-22*	-17	2
O=C(NCC[C@H]1CC[C@H](NC(=O)C2CCCCC2)[C@H](CO)O1)c1ccc(F)cc1	4	x	x	2	4	5[16.7 µM]
CSc1nc(C)c(Cc2c(F)cccc2Cl)c(=O)[nH]1	-1	-3	4	20	-1	-11
CN(C)CCCN(C(=O)c1ccc([N+](=O)[O-])s1)c1nc2cc3c(cc2s1)OCCO3	-5	-12	-3	-51	6	-11

Compound activity as filed in PubChem BioAssay.
